Measured values as given in ChEMBL document CHEMBL3745596, “Chlorophenoxy aminoalkyl derivatives as histamine H(3)R ligands and antiseizure agents” (Bioorg Med Chem, 2016).
Activity calls are given as the source filed them.

Legend:
[1] = system: Mus musculus; test: Anticonvulsant activity in CF1 albino mouse assessed as protection against subcutaneous pentetrazole-induced seizure at 100 mg/kg, ip after 4 hrs; format: functional, organism-based
Procedure, shortened: (§1)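 Male CF-1 mice, ip in 0.5% methylcellulose; pentetrazole at CD97 (85 mg/kg) injected subcutaneously in a loose fold of neck skin. Observed 30 min; absence of even a threshold seizure (single clonic spasm lasting at least 5 s) counted as protection. Scored protected/tested, or ED50.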

[2] = system: Mus musculus; test: Neurotoxicity in CF1 albino mouse at 30 mg/kg, ip after 0.5 hrs by rotarod test; format: toxicity, organism-based; settings: in vivo
Procedure, shortened: (§2)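 Rotarod neurotoxicity in male albino CF-1 mice dosed ip with compound suspended in 0.5% methylcellulose. Animal placed on a 1 inch diameter knurled plastic rod rotating at 6 rpm. Neurotoxicity scored when the animal falls off three times within 1 min. Readout is number of animals toxic/number tested at the stated time after dosing. TD50 with 95% confidence interval from the quantitative study.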

[3] = system: Mus musculus; test: Anticonvulsant activity in CF1 albino mouse assessed as protection against subcutaneous pentetrazole-induced seizure at 30 mg/kg, ip after 0.5 hrs; format: functional, organism-based; procedure, shortened: as §1
[4] = system: Mus musculus; test: Neurotoxicity in CF1 albino mouse at 300 mg/kg, ip after 4 hrs by rotarod test; format: toxicity, organism-based; settings: in vivo; procedure, shortened: as §2
[5] = system: Mus musculus; test: Anticonvulsant activity in CF1 albino mouse assessed as protection against maximal electroshock-induced seizure at 30 mg/kg, ip after 0.5 hrs; format: functional, organism-based
Procedure, shortened: (§3)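 Male CF-1 mice dosed ip as suspension in 0.5% methylcellulose. Corneal electrodes deliver 60 Hz alternating current, 50 mA for […], after a drop of 0.5% tetracaine HCl in 0.9% NaCl per eye. Protection means abolition of hindlimb tonic extension; scored as protected/tested, or ED50 with 95% confidence interval.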

[6] = system: Mus musculus; test: Anticonvulsant activity in CF1 albino mouse assessed as protection against maximal electroshock-induced seizure at 10 mg/kg, ip after 0.5 hrs; format: functional, organism-based; procedure, shortened: as §3
[7] = system: Mus musculus; test: Neurotoxicity in CF1 albino mouse at 10 mg/kg, ip after 0.5 hrs by rotarod test; format: toxicity, organism-based; settings: in vivo
Procedure, shortened: (§4)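 Rotarod neurotoxicity in male CF-1 mice dosed ip as 0.5% methylcellulose suspension: mouse placed on 1 inch knurled rod rotating at 6 rpm; toxicity when the animal falls off three times within 1 min, with other signs noted. Scored as toxic/tested at 0.5 h and 4 h.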

[8] = system: Mus musculus; test: Anticonvulsant activity in CF1 albino mouse assessed as protection against maximal electroshock-induced seizure at 3 mg/kg, ip after 0.5 hrs; format: functional, organism-based; procedure, shortened: as §3
[9] = target: Histamine H3 receptor (Homo sapiens, UniProt Q9Y5N1); test: Displacement of [3H]-Nalpha-methylhistamine from human recombinant histamine H3 receptor expressed in HEK293 cells after 90 mins; format: cell-based
Chain of Histamine H3 receptor (Q9Y5N1 whole entry): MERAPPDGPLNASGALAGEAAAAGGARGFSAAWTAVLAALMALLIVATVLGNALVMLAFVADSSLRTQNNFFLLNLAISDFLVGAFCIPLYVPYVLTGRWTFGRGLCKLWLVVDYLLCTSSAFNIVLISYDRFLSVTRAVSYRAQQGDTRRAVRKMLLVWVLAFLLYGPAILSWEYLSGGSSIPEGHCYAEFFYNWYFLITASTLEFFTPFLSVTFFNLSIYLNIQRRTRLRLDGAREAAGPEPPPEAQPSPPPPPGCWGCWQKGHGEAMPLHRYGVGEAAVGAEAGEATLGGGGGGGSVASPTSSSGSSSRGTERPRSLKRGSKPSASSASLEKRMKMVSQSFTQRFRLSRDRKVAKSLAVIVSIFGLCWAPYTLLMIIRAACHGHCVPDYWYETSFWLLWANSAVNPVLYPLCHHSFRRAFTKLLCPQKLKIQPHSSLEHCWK

[10] = system: Rattus norvegicus; test: Neurotoxicity in Sprague-Dawley rat at 30 mg/kg, po by rotarod test; format: toxicity, organism-based; settings: in vivo
Procedure, shortened: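 Oral dosing in male Sprague–Dawley rats, compound as a suspension in 0.5% methylcellulose. Rotarod neurotoxicity on a 1 inch knurled rod turning at 6 rpm, with three falls in 1 min scored as toxic. Reported as toxic/tested.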

[11] = system: Mus musculus; test: Neurotoxicity in CF1 albino mouse assessed as unable to grasp rotarod, diarrhea and clonic seizure at 100 mg/kg, ip after 0.5 hrs by rotarod test; format: toxicity, organism-based; settings: in vivo; procedure, shortened: as §4
[12] = system: Rattus norvegicus; test: Anticonvulsant activity in Sprague-Dawley rat assessed as protection against maximal electroshock-induced seizure at 30 mg/kg, po; format: functional
[13] = system: Mus musculus; test: Anticonvulsant activity in CF1 albino mouse assessed as protection against maximal electroshock-induced seizure at 100 mg/kg, ip after 4 hrs; format: functional, organism-based; procedure, shortened: as §3
[14] = system: Mus musculus; test: Anticonvulsant activity in CF1 albino mouse assessed as protection against maximal electroshock-induced seizure at 30 mg/kg, ip after 4 hrs; format: functional, organism-based; procedure, shortened: as §3
[15] = system: Mus musculus; test: Anticonvulsant activity in CF1 albino mouse assessed as protection against subcutaneous pentetrazole-induced seizure at 100 mg/kg, ip after 0.5 hrs; format: functional, organism-based; procedure, shortened: as §1
[16] = system: Mus musculus; test: Neurotoxicity in CF1 albino mouse assessed as death at 300 mg/kg, ip after 0.5 hrs by rotarod test; format: toxicity, organism-based; settings: in vivo
Procedure, shortened: (§5)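 Male albino CF-1 mice dosed ip with compound suspended in 0.5% methylcellulose, then placed on a 1-inch knurled plastic rod turning at 6 rpm. A fall three times within 1 min counted as neurotoxicity. Observations were made at 0.5 h and 4 h after dosing. Result given as animals showing toxicity per animals tested, with the kind of toxicity recorded.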

[17] = system: Mus musculus; test: Neurotoxicity in CF1 albino mouse at 30 mg/kg, ip after 4 hrs by rotarod test; format: toxicity, organism-based; settings: in vivo; procedure, shortened: as §2
[18] = system: Mus musculus; test: Neurotoxicity in CF1 albino mouse at 3 mg/kg, ip after 0.5 hrs by rotarod test; format: toxicity, organism-based; settings: in vivo; procedure, shortened: as §2
[19] = system: Mus musculus; test: Anticonvulsant activity in CF1 albino mouse assessed as protection against subcutaneous pentetrazole-induced seizure at 30 mg/kg, ip after 4 hrs; format: functional, organism-based; procedure, shortened: as §1
[20] = system: Mus musculus; test: Anticonvulsant activity in CF1 albino mouse assessed as protection against maximal electroshock-induced seizure at 100 mg/kg, ip after 0.5 hrs; format: functional, organism-based; procedure, shortened: as §3
[21] = system: Mus musculus; test: Neurotoxicity in CF1 albino mouse at 100 mg/kg, ip after 4 hrs by rotarod test; format: toxicity, organism-based; settings: in vivo; procedure, shortened: as §2
[22] = system: Mus musculus; test: Anticonvulsant activity in CF1 albino mouse assessed as protection against 6 Hz-psychomotor-induced seizure at 50 mg/kg, ip after 2 hrs; format: functional, organism-based
Procedure, shortened: (§6)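 Male CF-1 mice, ip suspension in 0.5% methylcellulose. Corneal stimulation 0.2 ms monopolar rectangular pulses at 6 Hz, 32 mA for 3 s via constant-current device; mice without minimal clonic phase seizure counted protected. Groups of four; read at 0.25, 0.5, 1, 2, 4 h; result as protected/tested.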

[23] = Neuroprotective activity in hippocampal slice (unknown origin) assessed as protection against kainic acid-induced cell death using propidium iodide staining; format: functional; settings: Hippocampus
Procedure, shortened: (§7)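 Organotypic hippocampal slice cultures exposed to NMDA or kainic acid alone or with compound; propidium iodide in all wells; PI fluorescence intensity of slices, proportional to cell death, compared with excitotoxin-only slices; qualitative.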

[24] = system: Mus musculus; test: Anticonvulsant activity in CF1 albino mouse assessed as protection against 6 Hz-psychomotor-induced seizure at 50 mg/kg, ip after 4 hrs; format: functional, organism-based; procedure, shortened: as §6
[25] = system: Mus musculus; test: Neurotoxicity in CF1 albino mouse at 50 mg/kg, ip after 0.5 hrs by rotarod test; format: toxicity, organism-based; settings: in vivo; procedure, shortened: as §2
[26] = system: Mus musculus; test: Neurotoxicity in CF1 albino mouse assessed as death at 100 mg/kg, ip after 0.5 hrs by rotarod test; format: toxicity, organism-based; settings: in vivo; procedure, shortened: as §5
[27] = system: Mus musculus; test: Anticonvulsant activity in CF1 albino mouse assessed as protection against 6 Hz-psychomotor-induced seizure at 50 mg/kg, ip after 1 hr; format: functional, organism-based; procedure, shortened: as §6
[28] = system: Mus musculus; test: Anticonvulsant activity in ip dosed CF1 albino mouse assessed as protection against subcutaneous pentetrazole-induced seizure after 0.5 hrs; format: functional; procedure, shortened: as §1
[29] = system: Mus musculus; test: Neurotoxicity in CF1 albino mouse at 25 mg/kg, ip after 0.25 to 4 hrs by rotarod test; format: toxicity, organism-based; settings: in vivo; procedure, shortened: as §2
[30] = system: Mus musculus; test: Neurotoxicity in CF1 albino mouse at 50 mg/kg, ip after 4 hrs by rotarod test; format: toxicity, organism-based; settings: in vivo; procedure, shortened: as §2
[31] = Neuroprotective activity in hippocampal slice (unknown origin) assessed as protection against NMDA-induced cell death using propidium iodide staining; format: functional; settings: Hippocampus; procedure, shortened: as §7
[32] = system: Mus musculus; test: Anticonvulsant activity in ip dosed CF1 albino mouse assessed as protection against maximal electroshock-induced seizure after 0.5 hrs; format: functional; procedure, shortened: as §3
[33] = system: Rattus norvegicus; test: Anticonvulsant activity in Sprague-Dawley rat assessed as protection against pilocarpine-induced convulsive status epilepticus at 65 mg/kg, ip; format: functional, organism-based
Procedure, shortened: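 Male Sprague Dawley rats (150–180 g) dosed ip, pilocarpine 50 mg/kg ip given; compound dosed immediately at first behavioral Stage 3 seizure or 30 min later. Number protected from Racine Stage 3 or greater seizures recorded.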

[34] = system: Mus musculus; test: Neurotoxicity in ip dosed CF1 albino mouse after 0.25 hrs by rotarod test; format: toxicity, organism-based; settings: in vivo
Procedure, shortened: as §2, with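 “dosing.” for “dosing. TD50 with 95% confidence interval from the quantitative study.”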

[35] = system: Mus musculus; test: Protective index, ratio of TD50 for ip dosed CF1 albino mouse to ED50 for ip dosed CF1 albino mouse assessed as protection against maximal electroshock-induced seizure after 0.5 hrs; format: functional
Procedure, shortened: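 PI = TD50/ED50. Male CF-1 mice or male Sprague–Dawley rats given compound ip as 0.5% methylcellulose suspension. MES: 60 Hz corneal current, 50 mA mice or 150 mA rats, for […] after tetracaine eye drops; protection is abolition of hindlimb tonic extension.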

[36] = system: Mus musculus; test: Neurotoxicity in CF1 albino mouse at 50 mg/kg, ip after 2 hrs by rotarod test; format: toxicity, organism-based; settings: in vivo; procedure, shortened: as §2
[37] = system: Mus musculus; test: Anticonvulsant activity in CF1 albino mouse assessed as protection against 6 Hz-psychomotor-induced seizure at 25 mg/kg, ip after 0.25 to 4 hrs; format: functional, organism-based; procedure, shortened: as §6
[38] = system: Mus musculus; test: Analgesic activity in mouse assessed as inhibition of formalin-induced paw licking behavior at 13 mg/kg, ip after 0.25 hrs; format: functional, organism-based
Procedure, shortened: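 Male albino mice, ip in 0.5% methylcellulose; 0.5% formalin injected sub-dermally into right hindpaw plantar surface 0.25 h after dosing. Paw licking observed for the first 2 min of each 5-min epoch up to 40 min after dosing; cumulative licking duration compared with vehicle-pretreated group, acute and inflammatory phases.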

CC1CCN(CCCCCCCOc2ccc(Cl)cc2)CC1.O=C(O)C(=O)O
Non-toxic: Activity [2] | Activity [4] | Activity [7] | Activity [10] | Activity [17] | Activity [18] | Activity [21]
Toxic: Activity [11] | Activity [16]
467 nM: Ki [9]
inactive: Activity [1] | Activity [3] | Activity [6] | Activity [8] | Activity [12] | Activity [14] | Activity [15] | Activity [19]
active: Activity [5] | Activity [13] | Activity [20]

CC1CCN(CCCCCCOc2ccc(Cl)cc2)CC1.O=C(O)C(=O)O
active: Activity [5] | Activity [6] | Activity [33] | Activity [14]
189 nM: Ki [9]
13 mg/kg: ED50 [32]
Toxic: Activity [26] | Activity [29] | Activity [16]
inactive: Activity [22] | Activity [23] | Activity [24] | Activity [3] | Activity [27] | Activity [8] | Activity [31] | Activity [19] | Activity [37] | Activity [38]
40.77 mg/kg: TD50 (median neurotoxic dose) [34]
25%: Activity [12]
3.1: Ratio TD50/ED50 [35]
Non-toxic: Activity [2] | Activity [25] | Activity [4] | Activity [7] | Activity [30] | Activity [17] | Activity [18] | Activity [36] | Activity [21]
> 30 mg/kg: ED50 [28]
